Laboratory results published in ChEMBL document CHEMBL1140058, “Synthesis of new sulfonyl pyrrolidine derivatives as matrix metalloproteinase inhibitors” (Bioorg Med Chem, 2008).

What was measured:
Aminopeptidase N = Aminopeptidase N (Homo sapiens, UniProt P15144); assay: Inhibition of APN by spectrophotometric assay
Summary of the method: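 Enzyme and compound preincubated 30 min at 37 °C in 50 mM sodium phosphate buffer, pH 7.2. L-leucine p-nitroanilide substrate was then added for a further 60 min at 37 °C, and absorbance was read at 405 nm. The no-compound well was taken as 100% and the enzyme-only well as blank. Inhibition % = (OD100% − ODcompound)/(OD100% − ODblank) × 100.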

[1] = target: 72 kDa type IV collagenase (Homo sapiens, UniProt P08253); assay: Inhibition of MMP2 by microtiter plate fluorimetric assay; settings: in the assay text read “spectrophotometric” for “fluorimetric”
Sequence of 72 kDa type IV collagenase (P08253 whole entry): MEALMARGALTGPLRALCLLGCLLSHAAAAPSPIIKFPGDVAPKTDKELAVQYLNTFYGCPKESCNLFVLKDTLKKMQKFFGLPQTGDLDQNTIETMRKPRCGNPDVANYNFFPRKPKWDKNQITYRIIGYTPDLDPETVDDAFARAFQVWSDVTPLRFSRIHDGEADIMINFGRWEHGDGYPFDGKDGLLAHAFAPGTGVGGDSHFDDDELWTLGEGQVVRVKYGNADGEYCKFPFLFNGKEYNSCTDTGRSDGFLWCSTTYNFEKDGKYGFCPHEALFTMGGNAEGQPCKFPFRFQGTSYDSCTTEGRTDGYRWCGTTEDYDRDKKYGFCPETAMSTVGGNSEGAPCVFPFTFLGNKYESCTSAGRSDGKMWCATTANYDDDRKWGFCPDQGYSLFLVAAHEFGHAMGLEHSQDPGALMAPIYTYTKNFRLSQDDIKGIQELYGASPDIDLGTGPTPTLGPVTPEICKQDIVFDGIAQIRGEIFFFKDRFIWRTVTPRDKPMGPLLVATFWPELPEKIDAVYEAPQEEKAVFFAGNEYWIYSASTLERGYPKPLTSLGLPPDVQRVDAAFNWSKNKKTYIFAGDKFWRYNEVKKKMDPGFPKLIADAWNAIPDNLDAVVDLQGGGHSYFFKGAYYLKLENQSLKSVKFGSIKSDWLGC
Summary of the method: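 Enzyme and compound preincubated 30 min at 37 °C in 50 mM sodium borate buffer, pH 8.5. Substrate was added for a further 60 min at 37 °C, then 0.03% picrylsulfonic acid for 20 min at room temperature. Absorbance was read at 450 nm. The no-compound well was taken as 100% and the enzyme-only well as blank. Inhibition % = (OD100% − ODcompound)/(OD100% − ODblank) × 100.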

Sequence of Aminopeptidase N (P15144 whole entry): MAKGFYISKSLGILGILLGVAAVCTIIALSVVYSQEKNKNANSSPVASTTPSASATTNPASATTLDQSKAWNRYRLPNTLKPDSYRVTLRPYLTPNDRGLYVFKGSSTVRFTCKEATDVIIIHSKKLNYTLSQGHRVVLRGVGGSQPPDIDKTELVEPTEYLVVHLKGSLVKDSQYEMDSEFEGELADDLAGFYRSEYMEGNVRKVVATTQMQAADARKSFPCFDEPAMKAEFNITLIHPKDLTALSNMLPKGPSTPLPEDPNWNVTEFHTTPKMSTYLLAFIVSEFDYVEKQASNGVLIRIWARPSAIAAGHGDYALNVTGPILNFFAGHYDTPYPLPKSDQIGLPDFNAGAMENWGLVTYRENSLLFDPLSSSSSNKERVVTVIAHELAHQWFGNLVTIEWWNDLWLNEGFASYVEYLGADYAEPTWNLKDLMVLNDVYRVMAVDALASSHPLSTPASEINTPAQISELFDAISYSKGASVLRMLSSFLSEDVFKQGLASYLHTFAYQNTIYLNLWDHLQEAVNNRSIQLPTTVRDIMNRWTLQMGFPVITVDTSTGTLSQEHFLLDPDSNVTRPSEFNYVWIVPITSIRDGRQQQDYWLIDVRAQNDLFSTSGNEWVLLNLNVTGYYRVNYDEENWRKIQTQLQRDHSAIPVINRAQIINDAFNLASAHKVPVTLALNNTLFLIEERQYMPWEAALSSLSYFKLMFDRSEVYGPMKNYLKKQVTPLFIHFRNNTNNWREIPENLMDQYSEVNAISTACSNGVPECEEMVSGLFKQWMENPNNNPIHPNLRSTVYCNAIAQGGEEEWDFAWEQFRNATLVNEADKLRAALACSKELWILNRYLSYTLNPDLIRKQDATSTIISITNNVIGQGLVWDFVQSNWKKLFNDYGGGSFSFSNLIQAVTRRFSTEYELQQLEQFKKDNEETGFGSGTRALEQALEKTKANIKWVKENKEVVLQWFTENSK

SMILES | IC50 (Aminopeptidase N) [µM] | IC50 [1] [µM]
COC(=O)[C@@H]1C[C@@H](OC(=O)c2ccccc2)CN1S(C)(=O)=O | 53.6 | 5.2
COC(=O)[C@@H]1C[C@@H](OS(=O)(=O)c2ccccc2)CN1S(=O)(=O)c1ccc(C)cc1 | 74.6 | 0.05
COC(=O)[C@@H]1C[C@@H](OS(C)(=O)=O)CN1S(=O)(=O)c1ccc(C)cc1 | 41.4 | 0.2
COC(=O)[C@@H]1C[C@@H](OS(=O)(=O)c2ccc(C)cc2)CN1S(=O)(=O)c1ccccc1 | 61.3 | 0.04
COC(=O)[C@@H]1C[C@@H](OC(=O)c2ccc(Cl)cc2)CN1S(=O)(=O)c1ccc(C)cc1 | 51.2 | 2.2
O=C(NO)[C@@H]1C[C@@H](O)CN1S(=O)(=O)c1ccccc1 | 33.5 | 0.004
COC(=O)[C@@H]1C[C@@H](OC(=O)/C=C/c2ccccc2)CN1S(C)(=O)=O | 114 | 0.5
COC(=O)[C@@H]1C[C@@H](OC(=O)c2ccc(Cl)cc2)CN1S(=O)(=O)c1ccccc1 | 36.4 | 2.7
COC(=O)[C@@H]1C[C@@H](OC(=O)c2ccccc2)CN1S(=O)(=O)c1ccccc1 | 43.8 | 3.5
COC(=O)[C@@H]1C[C@@H](OS(C)(=O)=O)CN1S(C)(=O)=O | 31.6 | 8.9
COC(=O)[C@@H]1C[C@@H](OC(=O)/C=C/c2ccccc2)CN1S(=O)(=O)c1ccccc1 | 135 | 0.09
COC(=O)[C@@H]1C[C@@H](OS(=O)(=O)c2ccccc2)CN1S(C)(=O)=O | 28.4 | 0.7
COC(=O)[C@@H]1C[C@@H](OS(=O)(=O)c2ccc(C)cc2)CN1S(C)(=O)=O | 68.9 | 0.2
COC(=O)[C@@H]1C[C@@H](OC(=O)c2ccc(Cl)cc2)CN1S(C)(=O)=O | 47.5 | 1.5
Cc1ccc(S(=O)(=O)N2C[C@H](O)C[C@H]2C(=O)NO)cc1 | 21.7 | 0.002
COC(=O)[C@@H]1C[C@@H](OC(=O)c2ccccc2)CN1S(=O)(=O)c1ccc(C)cc1 | 24.8 | 3.2
COC(=O)[C@@H]1C[C@@H](OS(=O)(=O)c2ccccc2)CN1S(=O)(=O)c1ccccc1 | 47.3 | 0.01
COC(=O)[C@@H]1C[C@@H](OS(=O)(=O)c2ccc(C)cc2)CN1S(=O)(=O)c1ccc(C)cc1 | 101 | 0.007
COC(=O)[C@@H]1C[C@@H](OS(C)(=O)=O)CN1S(=O)(=O)c1ccccc1 | 39.5 | 1.3
CS(=O)(=O)N1C[C@H](O)C[C@H]1C(=O)NO | 26.3 | 0.02
COC(=O)[C@@H]1C[C@@H](OC(=O)/C=C/c2ccccc2)CN1S(=O)(=O)c1ccc(C)cc1 | 169 | 0.04
